Assay results taken from ChEMBL document CHEMBL4689842, “EUbOPEN Chemogenomics Library wave 1” (2021).
Several values for one entry are separate records, joined by “and”; a condition that tells them apart may be missing. Equal entries are not always repeated.

Key:
Type in all cases: toxicity, cell-based
[1] = system: U2OS; experiment: Multiplex assay against U2OS; settings: human
Method in brief: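 Live cells were stained at seeding with Hoechst33342, BioTracker Green Microtubule Cytoskeleton Dye, MitoTracker Red and Annexin V Alexa Fluor 680, then imaged on a CQ1 microscope at 37°C and 5% CO2 after compound addition. CellPathfinder machine-learning gating split cells into Hoechst high-intensity objects or normal cells. Normal cells were split into healthy, pyknosed or fragmented nuclei, and pyknosed cells into mitotic or apoptotic. Tubulin, mitochondrial-mass and membrane-permeability phenotypes are per cents of healthy-nucleus cells.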

[2] = system: HEK-293T; experiment: Incucyte cell viability with HEK293T; settings: human, 10 µM, compound concentration 10 uM; also: filed as whole numbers so only -1 and 0 and 1 occur
[3] = system: Fibroblast; experiment: Incucyte cell viability with human fibroblast; settings: 10 µM, compound concentration 10 uM; also: filed as whole numbers so only -1 and 0 and 1 occur
[4] = system: U2OS; experiment: Incucyte cell viability with U2OS; settings: human, 10 µM, compound concentration 10 uM; also: filed as whole numbers so only -1 and 0 and 1 occur
[5] = 12 h, 1 µM, compound concentration 1 uM, replicate 1
[6] = 12 h, 1 µM, compound concentration 1 uM, replicate 2
[7] = 12 h, 10 µM, compound concentration 10 uM, replicate 1
[8] = 12 h, 10 µM, compound concentration 10 uM, replicate 2
[9] = 24 h, 1 µM, compound concentration 1 uM, replicate 1
[10] = 24 h, 1 µM, compound concentration 1 uM, replicate 2
[11] = 24 h, 10 µM, compound concentration 10 uM, replicate 1
[12] = 24 h, 10 µM, compound concentration 10 uM, replicate 2
[13] = 48 h, 10 µM, compound concentration 10 uM, replicate 1
[14] = 48 h, 10 µM, compound concentration 10 uM, replicate 2
[15] = 0 h, replicate number 1, timepoint 0 hours
[16] = 6 h, replicate number 1, timepoint 6 hours
[17] = 18 h, replicate number 1, timepoint 18 hours
[18] = 24 h, replicate number 1, timepoint 24 hours
[19] = 12 h, replicate number 1, timepoint 12 hours

Cc1c(Nc2ccc(S(=O)(=O)N3CCN(C)CC3)cc2F)nc2ccc(-c3cnn(C4CC4)c3)cn2c1=O
Population Apoptotic (%) [1, 5]: 12% | Population Fragmented Nuclei (%) [1, 5]: 4% | Population Healthy Nuclei (%) [1, 5]: 91% | Population Hoechst High Intensity Objects (%) [1, 5]: 2% | Population Membrane Permeable-Phenotype (%) [1, 5]: 5% | Population Mitochondria Different-Phenotype (%) [1, 5]: 15% | Population Mitotic Cells (%) [1, 5]: 87% | Population Normal (%) [1, 5]: 97% | Population Pyknosed Nuclei (%) [1, 5]: 4% | Population Tubulin-Different-Phenotype (%) [1, 5]: 18% | Total Cell Count [1, 5]: 160 | Population Apoptotic (%) [1, 6]: 0% | Population Fragmented Nuclei (%) [1, 6]: 5% | Population Healthy Nuclei (%) [1, 6]: 93% | Population Hoechst High Intensity Objects (%) [1, 6]: 8% | Population Membrane Permeable-Phenotype (%) [1, 6]: 10% | Population Mitochondria Different-Phenotype (%) [1, 6]: 17% | Population Mitotic Cells (%) [1, 6]: 100% | Population Normal (%) [1, 6]: 91% | Population Pyknosed Nuclei (%) [1, 6]: 1% | Population Tubulin-Different-Phenotype (%) [1, 6]: 15% | Total Cell Count [1, 6]: 119 | Population Apoptotic (%) [1, 7]: 29% and 44% | Population Fragmented Nuclei (%) [1, 7]: 21% and 30% | Population Healthy Nuclei (%) [1, 7]: 73% and 60% | Population Hoechst High Intensity Objects (%) [1, 7]: 34% and 46% | Population Mitotic Cells (%) [1, 7]: 70% and 55% | Population Normal (%) [1, 7]: 65% and 53% | Population Pyknosed Nuclei (%) [1, 7]: 5% and 8% | Population Tubulin-Different-Phenotype (%) [1, 7]: 12% and 27% | Total Cell Count [1, 7]: 201 and 120 | Population Fragmented Nuclei (%) [1, 8]: 56% | Population Healthy Nuclei (%) [1, 8]: 42% and 39% | Population Hoechst High Intensity Objects (%) [1, 8]: 41% and 58% | Population Membrane Permeable-Phenotype (%) [1, 8]: 17% and 8% | Population Mitochondria Different-Phenotype (%) [1, 8]: 11% and 23% | Population Mitotic Cells (%) [1, 8]: 80% and 35% | Population Normal (%) [1, 8]: 58% and 41% | Population Pyknosed Nuclei (%) [1, 8]: 1% and 3% | Population Tubulin-Different-Phenotype (%) [1, 8]: 11% and 8% | Population Apoptotic (%) [1, 9]: 0% | Population Fragmented Nuclei (%) [1, 9]: 1% | Population Healthy Nuclei (%) [1, 9]: 95% | Population Hoechst High Intensity Objects (%) [1, 9]: 1% | Population Membrane Permeable-Phenotype (%) [1, 9]: 7% | Population Mitochondria Different-Phenotype (%) [1, 9]: 7% | Population Mitotic Cells (%) [1, 9]: 100% | Population Normal (%) [1, 9]: 98% | Population Pyknosed Nuclei (%) [1, 9]: 2% | Population Tubulin-Different-Phenotype (%) [1, 9]: 17% | Total Cell Count [1, 9]: 173 | Population Apoptotic (%) [1, 10]: 11% | Population Fragmented Nuclei (%) [1, 10]: 4% | Population Healthy Nuclei (%) [1, 10]: 89% | Population Hoechst High Intensity Objects (%) [1, 10]: 3% | Population Membrane Permeable-Phenotype (%) [1, 10]: 8% | Population Mitochondria Different-Phenotype (%) [1, 10]: 29% | Population Mitotic Cells (%) [1, 10]: 88% | Population Normal (%) [1, 10]: 96% | Population Pyknosed Nuclei (%) [1, 10]: 6% | Population Tubulin-Different-Phenotype (%) [1, 10]: 20% | Total Cell Count [1, 10]: 122 | Population Apoptotic (%) [1, 11]: 29% and 32% | Population Fragmented Nuclei (%) [1, 11]: 15% and 33% | Population Healthy Nuclei (%) [1, 11]: 77% and 56% | Population Hoechst High Intensity Objects (%) [1, 11]: 27% and 49% | Population Membrane Permeable-Phenotype (%) [1, 11]: 14% and 7% | Population Mitochondria Different-Phenotype (%) [1, 11]: 8% and 22% | Population Mitotic Cells (%) [1, 11]: 70% and 67% | Population Normal (%) [1, 11]: 72% and 50% | Population Pyknosed Nuclei (%) [1, 11]: 6% and 10% | Population Tubulin-Different-Phenotype (%) [1, 11]: 7% and 16% | Total Cell Count [1, 11]: 284 and 128 | Population Apoptotic (%) [1, 12]: 22% and 60% | Population Fragmented Nuclei (%) [1, 12]: 56% and 58% | Population Healthy Nuclei (%) [1, 12]: 41% and 37% | Population Hoechst High Intensity Objects (%) [1, 12]: 40% and 58% | Population Membrane Permeable-Phenotype (%) [1, 12]: 16% and 13% | Population Mitochondria Different-Phenotype (%) [1, 12]: 9% and 23% | Population Mitotic Cells (%) [1, 12]: 77% and 40% | Population Normal (%) [1, 12]: 59% and 41% | Population Pyknosed Nuclei (%) [1, 12]: 2% and 3% | Population Tubulin-Different-Phenotype (%) [1, 12]: 8% and 13% | Population Apoptotic (%) [1, 13]: 43% | Population Fragmented Nuclei (%) [1, 13]: 23% | Population Healthy Nuclei (%) [1, 13]: 67% | Population Hoechst High Intensity Objects (%) [1, 13]: 39% | Population Membrane Permeable-Phenotype (%) [1, 13]: 4% | Population Mitochondria Different-Phenotype (%) [1, 13]: 8% | Population Mitotic Cells (%) [1, 13]: 56% | Population Normal (%) [1, 13]: 60% | Population Pyknosed Nuclei (%) [1, 13]: 8% | Population Tubulin-Different-Phenotype (%) [1, 13]: 18% | Total Cell Count [1, 13]: 130 | Population Apoptotic (%) [1, 14]: 71% | Population Fragmented Nuclei (%) [1, 14]: 57% | Population Healthy Nuclei (%) [1, 14]: 38% | Population Hoechst High Intensity Objects (%) [1, 14]: 53% | Population Membrane Permeable-Phenotype (%) [1, 14]: 11% | Population Mitochondria Different-Phenotype (%) [1, 14]: 17% | Population Mitotic Cells (%) [1, 14]: 28% | Population Normal (%) [1, 14]: 46% | Population Pyknosed Nuclei (%) [1, 14]: 3% | Population Tubulin-Different-Phenotype (%) [1, 14]: 8% | Total Cell Count [1, 14]: 45 | Growth Rate [2, 15]: 1 | Growth Rate [2, 16]: 0 | Growth Rate ([2]; 12 h, replicate number 2, timepoint 12 hours): 1 | Growth Rate [2, 17]: 1 | Growth Rate [2, 18]: 1 | Growth Rate [3, 15]: 0 | Growth Rate [3, 19]: 1 | Growth Rate [3, 17]: 1 | Growth Rate [3, 18]: 1 | Growth Rate ([4]; 0 h, replicate number 2, timepoint 0 hours): 0 | Growth Rate [4, 16]: 1 | Growth Rate [4, 19]: 0 | Growth Rate [4, 17]: 0 | Growth Rate ([4]; 18 h, replicate number 2, timepoint 18 hours): 1 | Growth Rate [4, 18]: 0 | Growth Rate ([4]; 24 h, replicate number 2, timepoint 24 hours): 1
